We go through one molecule from ChEMBL document CHEMBL5338796, “Discovery of a Selective and Orally Bioavailable FGFR2 Degrader for Treating Gastric Cancer” (J Med Chem, 2023).

The source made the active and inactive calls.

Series [1] concerns the target Fibroblast growth factor receptor (Homo sapiens) (UniProt P22607+P11362+P22455+P21802). The experiment in a line: Induction of FGFR degradation in human KATO III stomach cancer cell line assessed as reduction in PLCgamma phosphorylation at 50 nM measured for 6 hrs. In kind it is cell-based. In outline: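 KATO III cells incubated 6 h with 50 nM compound, then stimulated with FGF1 for 10 min; pFGFR, pPLCγ1 (Tyr783) and pFRS2α immunoblotted.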

For series [2], the system named is SNU-16. The experiment in a line: Antitumor activity against human SNU-16 cells xenografted in BALB/c nude mouse assessed as reduction in PLCgamma phosphorylation in tumor at 20 mg/kg, po measured at 4 hrs. In kind it is functional, organism-based. In short, it runs like this:
(§1)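 Female BALB/c nude mice, 5 weeks old (20–22 g), s.c. right-flank SNU-16 implants, randomized by body weight into groups (n = 5) once tumours reached 50–100 mm3. Dosing 20 mg/kg/day intragastric in 0.5% CMC-Na for 15 d; vehicle controls. Tumour width and length measured every 2 days; tumours harvested 4 h after last dose and lysates immunoblotted for pFGFR, FGFR2, pPLCγ, pErk.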
Background: A xenograft is tissue or cells of one species grown in another, often human tumour cells in immunodeficient mice.

The test system of series [3] is SNU-16. The experiment in a line: Antitumor activity against human SNU-16 cells xenografted in BALB/c nude mouse assessed as reduction in FGFR phosphorylation in tumor at 20 mg/kg, po measured at 4 hrs. In kind it is functional, organism-based. In outline: as §1
Series [4] addresses T1, Protein cereblon/Fibroblast growth factor receptor 2 (Homo sapiens, UniProt P21802+Q96SW2). The experiment in a line: PROTAC activity at CRBN/FGFR2 in human KATO III stomach cancer cell line assessed as FGFR2 degradation by measuring FGFR2 expression level upto 100 nM by Western blotting analysis. In kind it is cell-based. The note with it: time 12.0 hrs, TDE = time-dependent effect. In outline: (§2)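 KATO III cells treated 6 h across 0.5–10,000 nM (DMSO stock, final DMSO below 0.5%); FGFR2 immunoblotted, quantified as FGFR2/β-actin ratio normalized to DMSO-treated cells, three independent biological experiments; DC50 and Dmax derived from the curve.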
On the technique in general: Immunoblotting shows a protein as a band on a membrane.

Series [5] addresses T1, Protein cereblon/Fibroblast growth factor receptor 2. Description: PROTAC activity at CRBN/FGFR2 in human KATO III stomach cancer cell line assessed as FGFR2 degradation by measuring FGFR2 expression level upto 100 nM measured after 3 hrs by Western blotting analysis. In kind it is cell-based. In short, it runs like this:
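Time course in KATO III cells: FGFR2/β-actin by Western blot at successive treatment times, normalized to DMSO control.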

The target is the same in series [6]. Description: PROTAC activity at CRBN/FGFR2 in human KATO III stomach cancer cell line assessed as FGFR2 degradation by measuring FGFR2 expression level at 0.5 to 100 nM measured for 6 hrs by Western blotting analysis. In kind it is cell-based. Conditions: dose 0.5-100 nM. In outline: as §2
In series [7] the target is Fibroblast growth factor receptor 2 (Homo sapiens) (UniProt P21802). Description: Inhibition of partial length human FGFR2 at 1000 nM by KINOMEscan analysis relative to control. In outline: (§3)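 97-kinase scanEDGE panel screened at 1000 nM; results reported as % Ctrl, lower values meaning stronger inhibition.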
Series [8] has as its target Fibroblast growth factor receptor 3 (Homo sapiens) (UniProt P22607). The experiment in a line: Inhibition of partial length human FGFR3 at 1000 nM by KINOMEscan analysis relative to control. In outline: as §3
For series [9], the target named is Mitogen-activated protein kinase kinase kinase 4 (Homo sapiens) (UniProt Q9Y6R4). Description: Inhibition of partial length human MAP3K4 at 1000 nM by KINOMEscan analysis relative to control.
The target in series [10] is T1, Protein cereblon/Fibroblast growth factor receptor 2. Description: PROTAC activity at CRBN/FGFR2 in human KATO III stomach cancer cell line at 100 nM measured for 6 hrs by Western blot analysis relative to control. In kind it is cell-based. In short, it runs like this: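 KATO III cells treated for 6 h at the stated concentrations, added from 10 mM DMSO stocks (final DMSO below 0.5%). Cells were washed with PBS and lysed in 2× loading buffer, then run on SDS-PAGE and blotted to PVDF. Anti-FGFR2 was applied overnight at 4 °C, with ECL detection. FGFR2 was expressed as FGFR2/β-actin, normalized to DMSO-treated cells, from three independent biological experiments.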

For another series, the system named is BaF3. Description: Antiproliferative activity against mouse BaF3 cells expressing Tel-FGFR1 assessed as cell growth inhibition measured after 72 hrs by celltiter-glo reagent based assay. In kind it is functional. Conditions: BaF3, 72 h. In outline: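 Ba/F3 cells stably expressing cytoplasmic TEL-FGFR1, -2, -3 or -4 fusions were treated in 96-well format, final DMSO 0.1%, for 72 h. Viability read by CellTiter-Glo luminescence after 10 min at room temperature. Inhibition calculated from blank- and control-corrected RLU; IC50 from 4-parameter concentration–response fit.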

Series [11] addresses T1, Protein cereblon/Fibroblast growth factor receptor 2. Description: PROTAC activity at CRBN/FGFR2 in human KATO III stomach cancer cell line assessed as FGFR2 degradation measured for 6 hrs in presence of bortezomib by immunoblot analysis. In kind it is cell-based. In short, it runs like this:
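KATO III cells were pretreated with 1 μM proteasome inhibitor (MG132 or bortezomib), then exposed to degrader at 100 nM for 6 h. FGFR2 was read by immunoblot against β-actin loading, with ECL detection.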

The next series concerns NCI-H716. The experiment in a line: Antiproliferative activity against human NCI-H716 cells assessed as reduction in cell viability measured for 72 hrs by celltiter-glo reagent based assay. In kind it is functional. Conditions: NCI-H716, 72 h. In outline:
(§4)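 Cancer lines KATO III, SNU16, NCI-H716, NCI-H1975, MV-4-11 and HEK293T treated 72 h; antiproliferative IC50 given as mean ± s.d. from three independent biological experiments.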
In general terms: ATP-based viability assays read luminescence as a measure of living cells.

In the next series the test system is MV4-11. Description: Antiproliferative activity against human MV4-11 cells assessed as reduction in cell viability measured for 72 hrs by celltiter-glo reagent based assay. In kind it is functional. Conditions: MV4-11, 72 h. In outline: as §4
Series [12] can be described thus: Antiproliferative activity against human HEK293T cells assessed as reduction in cell viability measured for 72 hrs by celltiter-glo reagent based assay. In kind it is toxicity, HEK-293T. In short, it runs like this: as §4
The nature of series [13]: Half life in Sprague-Dawley rat at 20 mg/kg, po measured at 0.25 to 24 hrs by LC-MS/MS analysis. In kind it is ADME, organism-based. The note with it: in vivo, time 0.25-24 hrs. In outline:
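Male Sprague Dawley rats, single dose i.v. 3 mg/kg or p.o. 20 mg/kg in 10% Solutol, 85% (10% HP-β-CD in saline), 5% DMSO, pH adjusted to 9–10.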

A short description of series [14]: Toxicity in ICR mouse assessed as change in lung weight at 20 mg/kg, po measured for 30 days. In kind it is organism-based. The note with it: in vivo, 720 h, time 30 day. In outline: (§5)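 ICR mice (n = 6) were dosed orally at 20 mg/kg/day for 30 days, alongside vehicle-treated controls. Mortality and clinical signs were checked daily. At the end, body and organ weights were recorded. Heart, liver, spleen, lung and kidney were examined by hematoxylin and eosin staining.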

Series [15] is described as follows: Toxicity in ICR mouse assessed as morphological changes in heart at 20 mg/kg, po measured for 30 days by hematoxyin-eosin staining based analysis. In kind it is organism-based. Conditions: in vivo, 720 h, time 30 day. In outline:
as §5

Series [16] in a line: Toxicity in ICR mouse assessed as morphological changes in spleen at 20 mg/kg, po measured for 30 days by hematoxyin-eosin staining based analysis. Conditions: in vivo, 720 h, time 30 day. In kind it is organism-based. In short, it runs like this:
as §5

Series [17] has as its system SNU-16. The experiment in a line: Antitumor activity against human SNU-16 cells xenografted in BALB/c nude mouse assessed as tumor growth inhibition at 20 mg/kg, po administered for 15 days and measured on day 2. In kind it is functional. Conditions: SNU-16, 48 h, time 2 day, read-out: TGI. In outline:
as §1

A short description of series [18]: Oral bioavailability in mice at 20 mg/kg measured at 0.25 to 24 hrs by LC-MS/MS analysis. The note with it: mouse, in vivo.

T1 sequence (P21802 22-821 limits assumed): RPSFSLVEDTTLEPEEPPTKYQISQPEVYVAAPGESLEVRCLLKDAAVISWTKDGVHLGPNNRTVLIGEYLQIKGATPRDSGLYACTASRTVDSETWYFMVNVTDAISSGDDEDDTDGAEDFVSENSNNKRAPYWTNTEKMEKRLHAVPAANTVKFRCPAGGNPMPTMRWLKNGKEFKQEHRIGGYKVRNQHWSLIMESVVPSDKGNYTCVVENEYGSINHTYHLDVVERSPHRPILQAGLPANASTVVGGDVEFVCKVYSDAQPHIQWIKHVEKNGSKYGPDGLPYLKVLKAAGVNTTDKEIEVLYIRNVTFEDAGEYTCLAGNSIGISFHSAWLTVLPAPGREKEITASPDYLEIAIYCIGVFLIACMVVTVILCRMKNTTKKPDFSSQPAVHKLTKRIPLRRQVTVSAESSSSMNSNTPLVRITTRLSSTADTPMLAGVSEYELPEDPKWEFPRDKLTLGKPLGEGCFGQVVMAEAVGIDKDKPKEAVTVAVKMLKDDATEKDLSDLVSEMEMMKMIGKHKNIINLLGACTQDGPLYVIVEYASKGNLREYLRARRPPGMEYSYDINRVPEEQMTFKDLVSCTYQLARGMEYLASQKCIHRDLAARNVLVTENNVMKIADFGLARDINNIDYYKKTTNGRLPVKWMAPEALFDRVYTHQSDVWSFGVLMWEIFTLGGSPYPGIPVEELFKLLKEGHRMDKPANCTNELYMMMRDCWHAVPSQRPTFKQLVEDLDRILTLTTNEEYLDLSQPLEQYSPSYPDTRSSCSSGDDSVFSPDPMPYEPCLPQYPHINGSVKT
T1 sequence (Q96SW2 whole entry partner): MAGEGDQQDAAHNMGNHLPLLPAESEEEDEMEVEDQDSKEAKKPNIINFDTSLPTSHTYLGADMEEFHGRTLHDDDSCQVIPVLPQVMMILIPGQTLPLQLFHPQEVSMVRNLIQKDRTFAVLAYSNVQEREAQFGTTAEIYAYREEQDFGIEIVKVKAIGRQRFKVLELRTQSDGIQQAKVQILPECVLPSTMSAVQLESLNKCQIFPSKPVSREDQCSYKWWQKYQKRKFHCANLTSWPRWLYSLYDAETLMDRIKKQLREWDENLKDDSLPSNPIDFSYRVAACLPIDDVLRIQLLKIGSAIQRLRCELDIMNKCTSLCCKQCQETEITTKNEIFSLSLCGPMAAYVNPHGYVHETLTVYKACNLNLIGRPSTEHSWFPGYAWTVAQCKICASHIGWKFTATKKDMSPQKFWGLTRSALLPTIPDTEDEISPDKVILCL
Chain of Fibroblast growth factor receptor (Homo sapiens) (P11362 whole entry, looked up): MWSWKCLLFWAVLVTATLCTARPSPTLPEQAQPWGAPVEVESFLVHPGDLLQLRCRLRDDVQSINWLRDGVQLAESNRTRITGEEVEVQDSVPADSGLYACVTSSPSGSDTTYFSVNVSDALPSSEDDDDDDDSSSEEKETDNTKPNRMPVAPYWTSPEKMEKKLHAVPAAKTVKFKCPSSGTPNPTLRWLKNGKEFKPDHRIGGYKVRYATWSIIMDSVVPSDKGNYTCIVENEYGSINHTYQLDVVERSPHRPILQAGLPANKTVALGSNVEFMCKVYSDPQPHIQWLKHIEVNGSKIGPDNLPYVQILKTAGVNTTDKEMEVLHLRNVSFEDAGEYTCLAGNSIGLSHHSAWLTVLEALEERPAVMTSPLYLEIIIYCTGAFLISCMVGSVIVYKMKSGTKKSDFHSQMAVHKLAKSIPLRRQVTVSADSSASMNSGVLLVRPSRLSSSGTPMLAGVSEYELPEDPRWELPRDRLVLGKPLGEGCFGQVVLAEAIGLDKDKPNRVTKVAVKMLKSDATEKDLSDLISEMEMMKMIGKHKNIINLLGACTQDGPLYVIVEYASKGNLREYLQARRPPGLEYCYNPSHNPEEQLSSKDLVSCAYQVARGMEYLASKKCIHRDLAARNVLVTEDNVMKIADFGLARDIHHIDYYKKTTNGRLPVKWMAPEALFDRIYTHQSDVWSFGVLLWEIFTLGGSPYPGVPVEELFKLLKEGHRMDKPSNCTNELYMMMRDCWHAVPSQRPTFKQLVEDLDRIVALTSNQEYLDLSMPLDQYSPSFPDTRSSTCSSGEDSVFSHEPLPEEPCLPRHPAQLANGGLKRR
Chain of Fibroblast growth factor receptor (Homo sapiens) (P21802 whole entry, looked up): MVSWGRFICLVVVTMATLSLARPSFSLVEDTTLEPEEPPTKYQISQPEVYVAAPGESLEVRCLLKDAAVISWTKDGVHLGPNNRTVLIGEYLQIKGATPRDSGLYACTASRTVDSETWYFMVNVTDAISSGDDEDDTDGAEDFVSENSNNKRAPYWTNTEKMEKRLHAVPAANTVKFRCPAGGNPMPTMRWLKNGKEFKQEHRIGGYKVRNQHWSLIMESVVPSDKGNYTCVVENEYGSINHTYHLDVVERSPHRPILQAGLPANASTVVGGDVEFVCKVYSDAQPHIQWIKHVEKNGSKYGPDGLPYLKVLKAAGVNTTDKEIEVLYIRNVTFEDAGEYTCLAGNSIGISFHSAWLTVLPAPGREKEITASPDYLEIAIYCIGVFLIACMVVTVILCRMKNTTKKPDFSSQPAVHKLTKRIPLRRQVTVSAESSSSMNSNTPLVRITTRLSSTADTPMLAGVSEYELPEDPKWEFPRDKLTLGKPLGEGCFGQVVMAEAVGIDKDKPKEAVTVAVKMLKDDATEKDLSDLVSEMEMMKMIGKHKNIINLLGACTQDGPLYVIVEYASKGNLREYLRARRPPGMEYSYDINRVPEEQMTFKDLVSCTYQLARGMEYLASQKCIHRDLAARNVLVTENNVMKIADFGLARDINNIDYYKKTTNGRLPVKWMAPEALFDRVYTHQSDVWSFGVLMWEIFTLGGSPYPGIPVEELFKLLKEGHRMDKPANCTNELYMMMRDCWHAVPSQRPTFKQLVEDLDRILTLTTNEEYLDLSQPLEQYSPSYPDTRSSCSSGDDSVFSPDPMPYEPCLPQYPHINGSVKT
Chain of Fibroblast growth factor receptor (Homo sapiens) (P22455 whole entry, looked up): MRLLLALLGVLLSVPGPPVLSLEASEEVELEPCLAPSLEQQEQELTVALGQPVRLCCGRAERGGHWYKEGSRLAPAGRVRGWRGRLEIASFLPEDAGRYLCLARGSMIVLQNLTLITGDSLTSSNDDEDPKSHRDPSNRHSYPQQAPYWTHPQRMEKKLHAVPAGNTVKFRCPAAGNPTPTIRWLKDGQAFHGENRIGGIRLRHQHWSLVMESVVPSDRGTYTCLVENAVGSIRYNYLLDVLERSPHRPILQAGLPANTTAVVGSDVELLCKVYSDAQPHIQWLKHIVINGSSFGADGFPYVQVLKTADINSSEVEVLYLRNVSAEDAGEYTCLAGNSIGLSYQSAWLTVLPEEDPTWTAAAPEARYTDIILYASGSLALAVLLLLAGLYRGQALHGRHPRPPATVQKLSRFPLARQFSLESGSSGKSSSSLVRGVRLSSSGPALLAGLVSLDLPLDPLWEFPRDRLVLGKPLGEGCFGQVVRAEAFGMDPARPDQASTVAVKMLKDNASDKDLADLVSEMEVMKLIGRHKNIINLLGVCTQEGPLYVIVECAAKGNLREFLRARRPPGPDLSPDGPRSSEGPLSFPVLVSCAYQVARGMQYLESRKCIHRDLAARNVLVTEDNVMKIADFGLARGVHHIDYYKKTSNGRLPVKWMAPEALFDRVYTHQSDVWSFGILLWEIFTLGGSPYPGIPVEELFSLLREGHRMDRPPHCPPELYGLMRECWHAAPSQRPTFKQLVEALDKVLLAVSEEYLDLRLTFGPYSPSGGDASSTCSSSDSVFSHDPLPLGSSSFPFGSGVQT
Chain of Fibroblast growth factor receptor (Homo sapiens) (P22607 whole entry, looked up): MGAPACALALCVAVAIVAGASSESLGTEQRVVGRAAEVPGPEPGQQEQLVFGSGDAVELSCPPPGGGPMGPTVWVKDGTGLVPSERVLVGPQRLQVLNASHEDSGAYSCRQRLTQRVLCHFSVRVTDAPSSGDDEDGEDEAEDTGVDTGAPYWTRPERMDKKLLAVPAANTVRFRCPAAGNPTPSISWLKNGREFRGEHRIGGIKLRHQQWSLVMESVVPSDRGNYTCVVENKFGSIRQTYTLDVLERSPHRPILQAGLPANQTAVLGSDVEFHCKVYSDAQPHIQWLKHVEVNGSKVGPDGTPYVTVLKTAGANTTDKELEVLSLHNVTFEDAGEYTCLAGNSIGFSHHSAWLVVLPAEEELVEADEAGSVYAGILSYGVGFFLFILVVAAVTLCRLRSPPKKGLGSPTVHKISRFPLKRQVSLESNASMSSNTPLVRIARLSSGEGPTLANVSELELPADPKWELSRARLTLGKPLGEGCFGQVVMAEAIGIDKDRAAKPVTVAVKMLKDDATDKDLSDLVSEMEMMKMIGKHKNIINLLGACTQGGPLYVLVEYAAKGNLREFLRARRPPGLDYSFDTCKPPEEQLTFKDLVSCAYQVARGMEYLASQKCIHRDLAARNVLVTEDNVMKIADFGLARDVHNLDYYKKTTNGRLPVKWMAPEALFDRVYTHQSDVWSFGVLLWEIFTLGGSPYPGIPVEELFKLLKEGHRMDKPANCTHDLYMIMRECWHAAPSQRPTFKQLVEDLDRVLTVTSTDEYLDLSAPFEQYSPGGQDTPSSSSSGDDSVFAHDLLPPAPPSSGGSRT
Chain of Fibroblast growth factor receptor 2 (Homo sapiens) (P21802 22-821 limits assumed): as the sequence (P21802 22-821 limits assumed) above

As usually defined, the inhibition is the share of the control response that was lost under treatment. In general, IC50 refers to the concentration that inhibits the measured activity by half. The term half-life denotes the time needed for the level to fall by half in the phase considered. The bioavailability is dose-corrected exposure relative to a reference, in per cent. Low readings indicate poor availability, high ones good availability. Turning to `COc1cc(OC)c(Cl)c(NC(=O)N(C)c2cc(Nc3ccc(N4CCN(C(=O)C5CCN(c6ccc7c(c6)C(=O)N(C6CCC(=O)NC6=O)C7=O)CC5)CC4)cc3)ncn2)c1Cl` (stereo unspecified), the result (in series [1]; in the series on SNU-16 [2]; with SNU-16 [3]; in [5]) was Active. Besides, the Activity result is “Tde” in series [4]; 77% in [10]; “Non-Toxic” in series [14]; “Non-Toxic” in [15]; “Non-Toxic” in series [16]. Moreover, the outcome in series [6] and in series [11] was inactive. Besides, the inhibition in series [7] came to 87%; in series [8], 71%; in series [9], 45%. The IC50 with BaF3 was 125 nM; with NCI-H716, 3.2 nM; with MV4-11, over 10 µM. Further, in [12], the IC50 at 72 h is over 10 µM. Moreover, the half-life in [13] is 88.2 min. Also, the inhibition in vivo at 20 mg/kg with SNU-16 [17] turned out to be 63.1%. This molecule had a bioavailability in [18] of 13.1%.
